Measurements published in publication PMC6487498 (Toxicology and applied pharmacology, 2018).

How the values were obtained:
[1] = tested on: LPS-activated RAW264.7 macrophages; experiment: Nitric oxide production; format: cell-based, mouse; conditions: for effect of co-incubation on NO reduction by RID-B: ligand 5 μM with RID-B 1 μM
[2] = tested on: LPS-activated RAW264.7 macrophages; experiment: IL-6 release; format: cell-based, mouse; conditions: LPS 500 ng/ml, 48 h
[3] = tested on: LPS-activated RAW264.7 macrophages; experiment: TNF-α release; format: cell-based, mouse; conditions: LPS 500 ng/ml, 48 h; for effect of co-incubation with RID-B on TNF-α levels: ligand with RID-B
[4] = tested on: RAW264.7 mouse macrophage cells; experiment: Cell viability; format: cell-based; conditions: for effect of co-incubation on RID-B cytotoxicity: with RID-B 10 μM, LPS 500 ng/ml
[5] = tested on: primary bone marrow macrophages; experiment: Osteoclast differentiation with TRAP staining; format: cell-based, mouse; conditions: for effect on osteoclast development, ligand alone: receptor-saturating concentration, without RID-B; for effect of co-incubation on anti-osteoclastogenic effect of RID-B: with RID-B 300 nM; for number of osteoclasts: N = 4
human CB2 receptors [6] = molecular target: T1, human CB2 receptors (Homo sapiens, UniProt P34972); experiment: [35S]GTPγS binding; format: biochemical
human CB1 receptors = human CB1 receptors (Homo sapiens, UniProt P21554); experiment: Competition receptor binding vs [3H]CP-55,940, CHO-hCB1 membranes; conditions: RID-B 1 μM; radioligand 0.2 nM; initial binding screen, data not shown
human CB2 receptors [7] = molecular target: T1, human CB2 receptors; experiment: Competition receptor binding vs [3H]CP-55,940, CHO-hCB2 membranes
human CB2 receptors [8] = molecular target: T1, human CB2 receptors; experiment: Forskolin-stimulated adenylyl cyclase activity in CHO-hCB2 cells; format: cell-based
[9] = tested on: LPS-activated RAW264.7 macrophages; experiment: IL-1α release; format: cell-based, mouse; conditions: RID-B 1 μM; LPS 500 ng/ml, 48 h
In short: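 RAW264.7 mouse macrophages pre-incubated 1 h with test compound, then stimulated with LPS 500 ng/ml for 48 h. Media collected and stored at −20 °C. Mouse IL-1α measured by ELISA kit per manufacturer's instructions.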

[10] = tested on: CHO cells devoid of CB2 receptors; experiment: G-protein activity in CHO cells devoid of CB2 receptors; format: biochemical, Chinese hamster; conditions: data not shown
[11] = tested on: CHO cells not expressing cannabinoid receptors; experiment: Intracellular cAMP in CHO cells not expressing cannabinoid receptors; format: cell-based, Chinese hamster; conditions: data not shown

T1 sequence (P34972 whole entry): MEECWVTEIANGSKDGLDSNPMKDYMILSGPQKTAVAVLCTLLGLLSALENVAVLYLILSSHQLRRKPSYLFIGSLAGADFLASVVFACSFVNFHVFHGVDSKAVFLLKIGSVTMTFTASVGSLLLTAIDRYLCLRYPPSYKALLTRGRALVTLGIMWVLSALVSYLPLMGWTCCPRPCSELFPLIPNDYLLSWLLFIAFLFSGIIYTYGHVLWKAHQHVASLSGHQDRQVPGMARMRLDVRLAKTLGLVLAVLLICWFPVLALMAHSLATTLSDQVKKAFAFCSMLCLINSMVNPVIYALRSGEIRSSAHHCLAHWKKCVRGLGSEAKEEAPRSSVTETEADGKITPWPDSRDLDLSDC
Chain of human CB1 receptors (P21554 whole entry): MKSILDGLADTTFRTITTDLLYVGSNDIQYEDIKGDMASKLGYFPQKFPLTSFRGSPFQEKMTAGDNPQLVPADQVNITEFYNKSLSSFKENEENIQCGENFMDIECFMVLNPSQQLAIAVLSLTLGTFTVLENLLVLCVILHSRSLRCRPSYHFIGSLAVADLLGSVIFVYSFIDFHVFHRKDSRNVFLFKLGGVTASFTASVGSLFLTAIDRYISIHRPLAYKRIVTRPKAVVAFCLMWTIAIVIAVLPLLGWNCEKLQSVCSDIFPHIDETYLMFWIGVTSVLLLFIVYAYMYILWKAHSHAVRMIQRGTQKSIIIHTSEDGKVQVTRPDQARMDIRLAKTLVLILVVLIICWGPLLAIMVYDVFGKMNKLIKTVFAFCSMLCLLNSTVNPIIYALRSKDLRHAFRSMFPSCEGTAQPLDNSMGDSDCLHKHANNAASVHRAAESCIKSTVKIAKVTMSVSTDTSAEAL

Cc1c(C(=O)NN2CCOCC2)nn(-c2ccc(Cl)cc2Cl)c1-c1ccc(I)cc1 [AM-281]
effect of co-incubation on NO reduction by RID-B ([1]; LPS 500 ng/ml, 48 h): did not alter NO levels compared to RID-B administered alone | IL-6 level, ligand alone ([2]; without RID-B, N = 4): 1040 ± 119.4 pg/mL | TNF-α level, ligand alone ([3]; without RID-B, N = 4): 21.3 ± 0.21 ng/mL | effect of co-incubation with RID-B on TNF-α levels [3]: significantly increases TNF-α levels | effect of co-incubation on RID-B cytotoxicity [4]: attenuated | effect on osteoclast development, ligand alone [5]: significantly reduce osteoclast development | effect of co-incubation on anti-osteoclastogenic effect of RID-B [5]: little consequence on the effects of RID-B

COc1ccc(C(=O)c2c(C)n(CCN3CCOCC3)c3cc(I)ccc23)cc1 [AM-630]
effect of co-incubation on NO reduction by RID-B ([1]; LPS 500 ng/ml, 48 h): did not alter NO levels compared to RID-B administered alone | effect of co-incubation with RID-B on TNF-α levels [3]: significantly increases TNF-α levels | number of osteoclasts ([5]; AM-630 alone (1 μM in Fig. 7), vehicle 339.1 ± 15.6): 168.1 ± 15.4 osteoclasts per well

CCCCCCC(C)(C)c1ccc(C2CC(O)CCC2CCCO)c(O)c1 (stereo not drawn) [CP-55,940, 5-(1,1-dimethylheptyl)-2-[5-hydroxy-2-(3-hydroxypropyl)cyclohexyl]phenol]
Emax (human CB2 receptors [6]; read-out: G-protein activation Emax): 25.4 ± 3% | effect of co-incubation with RID-B on TNF-α levels [3]: have no effect | effect of co-incubation on RID-B cytotoxicity [4]: attenuated | effect on osteoclast development, ligand alone [5]: marginally reduced osteoclast formation | effect of co-incubation on anti-osteoclastogenic effect of RID-B [5]: significantly attenuated the anti-osteoclastogenic effects produced by RID-B

CCCn1c(C)c(C(=O)c2cccc3ccccc23)c2ccccc21 [JWH-015]
effect of co-incubation with RID-B on TNF-α levels [3]: have no effect | effect on osteoclast development, ligand alone [5]: significantly reduce osteoclast development | effect of co-incubation on anti-osteoclastogenic effect of RID-B [5]: little consequence on the effects of RID-B

CCC(=C(c1ccc(OCCN2CCCC2)cc1)c1ccc(OCCN2CCCC2)cc1)c1ccccc1 [RID-B, ridaifen-B]
displacement of [3H]-CP-55,940 from human CB1 receptors (human CB1 receptors): > 50% | displacement of [3H]-CP-55,940 from human CB2 receptors (human CB2 receptors [7]; RID-B 1 μM, radioligand 0.2 nM, initial binding screen, data not shown): > 50% | selectivity (affinity) for CB2 over CB1 receptors (human CB2 receptors [7]; ratio of Ki values): 17 fold | G-protein activation Imax (decrease below basal levels) (human CB2 receptors [6]; inverse agonism, N = 3): −31.2 ± 0.37% | Imax, increase of adenylyl cyclase activity (elevated cAMP levels) (human CB2 receptors [8]; 10 μM forskolin, inverse agonism, N = 3): 398 ± 30% | decrease in the potency of WIN-55,212-2 to inhibit adenylyl cyclase activity (human CB2 receptors [8]; RID-B 3 μM co-incubation, efficacy unchanged, parallel rightward shift): 11.2 fold | Kb (human CB2 receptors [8]; read-out: antagonist dissociation constant (Kb), RID-B 3 μM against WIN-55,212-2, N = 3): 294 nM | effect on EC50 values of LPS for NO production ([1]; RID-B 300 nM, 500 nM, 1 μM): did not alter the EC50 values of LPS | reduction of NO production vs cells treated only with LPS ([1]; RID-B 1 μM alone, LPS 500 ng/ml, 48 h, N = 10): 30.1 ± 5.1% | NO reduction ([1]; RID-B 1 μM co-incubated with CP-55,940 2 μM, LPS 500 ng/ml, 48 h, N = 10): 9.3 ± 4.6% | NO levels reduced to ([1]; RID-B 1 μM co-incubated with JWH-015 5 μM, LPS 500 ng/ml, 48 h, N = 4): 51.1 ± 6.4% | Emax of LPS-induced NO production ([1]; co-incubation with RID-B 300 nM, 48 h, N = 3): 19.4 ± 3.8 µM | Emax of LPS-induced NO production ([1]; co-incubation with RID-B 500 nM, 48 h, N = 3): 22.0 ± 9.9 µM | Emax of LPS-induced NO production ([1]; co-incubation with RID-B 1 μM, 48 h, N = 4): 18.2 ± 4.7 µM | IL-1α level [9]: 73.1 ± 4.7 pg/mL | reduction of IL-1α level [9]: 52.3% | reduction of LPS-induced IL-6 increase ([2]; RID-B 1 μM): 45% | IL-6 level ([2]; RID-B 1 μM, N = 4): 349.9 ± 34.9 pg/mL | effect on TNF-α levels ([3]; RID-B 1 μM): slight but non-significant increase in TNF-α levels | decrease of cell viability ([4]; RID-B 10 μM alone, 4 h exposure to LPS, N = 4): 34.0 ± 5.4% | effect on cell viability ([4]; RID-B 1 or 3 μM, forty-eight hour exposure to LPS 500 ng/ml): no effect on cell viability | number of osteoclasts ([5]; RID-B 300 nM alone, vehicle 339.1 ± 15.6): 174.4 ± 19.2 osteoclasts per well | number of osteoclasts ([5]; RID-B 300 nM co-incubated with AM-630): 94.6 ± 15.6 osteoclasts per well | maximal decrease in the number of osteoclasts ([5]; RID-B 300 nM, M-CSF and RANKL, 4 days, drugs on days 2 and 3): 48.6% | effect on G-protein activity [10]: no effect on G-protein activity | effect on intracellular cAMP levels [11]: does not alter intracellular cAMP levels

SR-144528 [reference compound]
effect of co-incubation on NO reduction by RID-B ([1]; LPS 500 ng/ml, 48 h): did not alter NO levels compared to RID-B administered alone
